Assay results from ChEMBL document CHEMBL6177922, “Antibacterial activity of the structurally novel C-2 amine-substituted analogues based on quinoxaline” (RSC Med Chem, 2025).
≈ marks a conversion by molar mass, not a printed value. Calls of active or inactive are those of the source. The calls are words filed in the database; no cut-off is given here.

Key:
Cell membrane [1] = assay: Induction of cell membrane integrity in Escherichia coli assessed as increase in K+ efflux at 3 times MIC by absorption spectrophotometric analysis; type: subcellular
Method in brief: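 Mid-log E. coli (6 h culture) was suspended to about 2 × 10^6 CFU mL−1 in 10 mM HEPES pH 7.3 plus 5 mM glucose (1:1). Cells were incubated with 3× MIC at 37 °C for various times, with a PBS control. Supernatant K+ was measured by atomic absorption spectrophotometry. Run in duplicate.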

Staphylococcus aureus [2] = assay: Antibiofilm activity against Methicillin-resistant Staphylococcus aureus assessed as reduction in number of viable cells at 16 times MIC incubated for 24 hrs; type: functional, organism-based
Staphylococcus aureus [3] = assay: Antibacterial activity against methicillin-resistant Staphylococcus aureus infected in Kunming mouse corneal infection model assessed as reduction in viable bacterial count at 3 mg/ml, TOP administered 3 times daily for 1 week; type: functional, organism-based; conditions: time 1.0 weeks
Method in brief: (§1)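 Corneal infection model: male and female Kunming mice (~20 g) immunosuppressed with daily i.p. cyclophosphamide for 3 days. Anesthetized with i.p. avertin (400 mg kg-1), corneas abraded and given 20 μL MRSA (6 × 10^7 CFU mL-1). From 24 h post-infection, treated by topical smear three times daily for one week. Controls: 5% glucose and 5% vancomycin. Six mice per group. Corneal viable counts measured.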

Staphylococcus aureus [4] = assay: Antibiofilm activity against Methicillin-resistant Staphylococcus aureus assessed as reduction in number of viable cells at 2 times MIC incubated for 24 hrs; type: functional, organism-based
Method in brief: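 Biofilm eradication: mid-log MRSA at 2 × 10^6 CFU mL-1 grown 48 h to form biofilms, then washed with PBS. Biofilms exposed to compound at MIC, 2× or 3× MIC for 24 h; medium-only control. Biofilms dispersed with trypsin–EDTA, serial 10-fold dilutions plated, colonies counted after 24 h, expressed as log10 CFU mL-1.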

Cell membrane [5] = assay: Induction of cell membrane depolarization in methicillin-resistant Staphylococcus aureus assessed as increase in fluorescence intensity at 3 times of MIC measured up to 15 hrs by DiSC3-5 dye based fluorescence analysis; type: subcellular
Method in brief: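 Membrane potential assay. Mid-log MRSA (6 h growth) pelleted and resuspended in 100 mM KCl, 5 mM HEPES (pH 7.3) and 5 mM glucose (1:1:1). Mixed with DiSC3(5) at 8 μM final and preincubated 40 min at 37 °C. Compound added at 3× MIC, water control. Fluorescence read at ex 622 / em 670 nm.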

Staphylococcus aureus [6] = assay: Antibacterial activity against methicillin-resistant Staphylococcus aureus infected in Kunming mouse corneal infection model assessed as reduction in viable bacterial count at 6 mg/ml, TOP administered 3 times daily for 1 week; type: functional, organism-based; conditions: time 1.0 weeks; method in brief: as §1
Cell membrane [7] = assay: Induction of cell membrane permeabilization in Escherichia coli assessed as increase in fluorescence intensity at 3 times MIC incubated for 8 hrs by PI staining based confocal laser scanning microscopic analysis; type: subcellular
Method in brief: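 Log-phase E. coli was washed and resuspended in PBS (10 mM, pH 7.2) at 2 × 10^6 CFU mL−1 (OD600 0.2–0.4). Cells were treated with 3× MIC for 8 h at 37 °C, with a PBS control, then stained with SYTO 9 and PI for 30 min in the dark and imaged by confocal microscopy. Run in duplicate.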

Klebsiella pneumoniae = assay: Antibacterial activity against drug-resistant Klebsiella pneumoniae assessed as reduction in bacterial growth by broth microdilution method; type: functional
Method in brief: (§2)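 Twofold serial dilution (microdilution) MIC in lysogeny broth (LB) medium against drug-resistant strains: MRSA USA300, vancomycin-resistant Enterococci, Klebsiella pneumoniae.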

Staphylococcus aureus [8] = assay: Antibacterial activity against methicillin-resistant Staphylococcus aureus assessed as reduction in viable bacterial count measured after 18 hrs; type: functional, organism-based
Staphylococcus aureus [9] = assay: Antibacterial activity against methicillin-resistant Staphylococcus aureus assessed as effect on viable bacterial growth measured after 24 hrs; type: functional, organism-based
Staphylococcus aureus [10] = assay: Antibiofilm activity against Methicillin-resistant Staphylococcus aureus assessed as reduction in number of viable cells at 8 times MIC incubated for 24 hrs; type: functional, organism-based
Staphylococcus aureus [11] = assay: Drug resistance, ratio of MIC for Staphylococcus aureus after 15 days to MIC for Staphylococcus aureus after initial exposure; type: functional; conditions: time 15 day
Method in brief: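 Resistance development: MRSA serially subcultured in fresh medium starting from the initial MIC. MIC reassessed every 24 h over 24 days, alongside a reference antibiotic given in twofold dilutions.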

[12] = Cytotoxicity against human HEK293 cells assessed as inhibition of cell growth incubated for 24 hrs by MTT assay; type: toxicity, cell-based
Method in brief: (§3)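 MTT assay with 24 h exposure of cells to the samples. IC50 is the concentration giving 50% growth inhibition, reported as mean ± S.D. of three independent experiments.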

Staphylococcus aureus [13] = assay: Antibacterial activity against methicillin-resistant Staphylococcus aureus assessed as reduction in viable bacterial count at 2 to 4 times MIC measured after 18 hrs; type: functional, organism-based
Bacillus subtilis = assay: Antibacterial activity against drug sensitive Bacillus subtilis 168 assessed as reduction in bacterial growth by broth microdilution method; type: functional
Method in brief: (§4)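 MICs were determined by standard twofold serial broth microdilution in lysogeny broth (LB) medium.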

[14] = Cytotoxicity against human HK-2 cells assessed as inhibition of cell growth incubated for 24 hrs by MTT assay; type: toxicity, cell-based; method in brief: as §3
Escherichia coli [15] = assay: Antibacterial activity against Escherichia coli measured for 15 days; type: functional, organism-based; conditions: time 15.0 day
Method in brief: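 E. coli was serially subcultured in fresh medium, starting from the initial MIC. The MIC was redetermined every 24 h. A reference antibiotic was tested in parallel by twofold dilution. The regimen ran for 24 days in total.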

Staphylococcus aureus [16] = assay: Antibacterial activity against methicillin-resistant Staphylococcus aureus assessed as increase in number of bacteria at 3 times MIC measured up to 5 hrs; type: functional, organism-based
Method in brief: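 Cells washed three times in sterile saline by centrifugation, moved to fresh TSB at 37 °C. Viable counts plated on TSB agar at 2–17 h. PCE = t − c, the time for a 1-log rise in treated versus control. Run twice.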

Escherichia coli [17] = assay: Bactericidal activity against Escherichia coli at 2 to 3 times MIC incubated for 24 hrs by time kill assay; type: functional, organism-based
[18] = Plasma protein binding in dog assessed as unbound fraction measured after 4 hrs by rapid equilibrium dialysis based LC-MS/MS analysis; type: ADME, cell-free, Canis lupus familiaris
Method in brief: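 Rapid equilibrium dialysis of dog plasma against PBS pH 7.4 across an 8000 MWCO membrane. A 10 mM stock was diluted 1:50 with water and added to the plasma side, with sarolaner as control. Plates were shaken for 4 h at 37 °C. Proteins were precipitated with ACN and both chambers quantified by LC-MS/MS. % free = buffer/plasma concentration × 100; % bound = 100 − % free. n = 4.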

Cell membrane [19] = assay: Induction of cell membrane permeabilization in methicillin-resistant Staphylococcus aureus assessed as increase in fluorescence intensity at 3 times MIC incubated for 8 hrs by PI staining based confocal laser scanning microscopic analysis; type: subcellular
Method in brief: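 Log-phase MRSA washed in PBS (10 mM, pH 7.2) and resuspended at 2 × 10^6 CFU mL-1 (OD600 0.2–0.4). Treated at 3× MIC for 8 h at 37 °C, PBS control. Stained with SYTO 9/propidium iodide 30 min in the dark, imaged by confocal laser scanning microscopy. Duplicate.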

Staphylococcus aureus [20] = assay: Antibacterial activity against methicillin-resistant Staphylococcus aureus USA300 assessed as reduction in bacterial growth by broth microdilution method; type: functional; method in brief: as §2
Escherichia coli [21] = assay: Antibacterial activity against drug sensitive Escherichia coli DH5alpha assessed as reduction in bacterial growth by broth microdilution method; type: functional; method in brief: as §4

CC(C)(C)c1ccc(CCNc2nc3ccccc3nc2N)cc1
Activity (Cell membrane [1]): Active | Activity (Staphylococcus aureus [2]): Active | Activity (Staphylococcus aureus [3]): inactive | Activity (Staphylococcus aureus [4]): Active | Activity (Cell membrane [5]): Active | Activity (Staphylococcus aureus [6]): Active | Activity (Cell membrane [7]): inactive | MIC (Klebsiella pneumoniae): 128 µg/mL (≈ 399 µM) | Activity (Staphylococcus aureus [8]): Dose-dependent-effect | Activity (Staphylococcus aureus [9]): Active | Activity (Staphylococcus aureus [10]): Active | Ratio (Staphylococcus aureus [11]): 3 | IC50 at 24 h [12]: 129 µg/mL (≈ 403 µM) | Activity (Staphylococcus aureus [13]): Active | MIC (Bacillus subtilis): 8 µg/mL (≈ 25 µM) | IC50 at 24 h [14]: 146 µg/mL (≈ 454 µM) | Activity (Escherichia coli [15]): Active | Activity (Staphylococcus aureus [16]): Active | Activity (Escherichia coli [17]): inactive | fraction unbound at 4 h [18]: 0.0731 | Activity (Cell membrane [19]): inactive | MIC (Staphylococcus aureus [20]): 8 µg/mL (≈ 25 µM) | MIC (Escherichia coli [21]): 4 µg/mL (≈ 12.5 µM)
